# High-throughput results as filed in PubChem.
# S1P1 ag-PAM: S1P1 (human) agonism or agonism potentiation | activation, % at 9.5 µM | P21453 | S1P1 CRE-bla cells, forskolin, beta-lactamase FRET, potentiator mode; S1P1 agonist co-added at EC20, 2 nM; 100% = saturating reference agonist, 0% = basal | hit rate 0.57% among 56,000;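 active = activation above a cutoff set at the mean activation of all tested compounds plus 3 SD, cut at about 54% in these data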;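 note: forskolin at 4 µM as EC80 and the EC20 agonist is SEW2871; 100% = SEW2871 at its EC100 plus forskolin at EC80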
# Target sequence (P21453 whole entry, looked up): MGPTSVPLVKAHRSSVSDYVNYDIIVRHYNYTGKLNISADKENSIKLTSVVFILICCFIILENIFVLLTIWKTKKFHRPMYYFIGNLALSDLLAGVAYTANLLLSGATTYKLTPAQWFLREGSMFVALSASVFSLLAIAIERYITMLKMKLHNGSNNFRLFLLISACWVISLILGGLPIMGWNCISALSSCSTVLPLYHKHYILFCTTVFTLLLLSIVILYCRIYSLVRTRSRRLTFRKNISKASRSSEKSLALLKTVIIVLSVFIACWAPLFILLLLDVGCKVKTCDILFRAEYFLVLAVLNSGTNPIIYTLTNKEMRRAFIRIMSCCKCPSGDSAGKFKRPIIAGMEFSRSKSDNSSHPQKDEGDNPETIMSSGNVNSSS
# 5-HT1A blocker: antagonists of human 5-HT1a serotonin receptor; P08908; CHO 5-HT1a Ga15 NFAT-bla reporter, antagonist mode; inhibition, % at 10 µM; hit rate 0.68% among 62,000; AID 612;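 active = inhibition above the mean of all tested compounds plus 3 SD, cut at about 43% in these data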;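 note: receptor stimulated by 5-CT agonist at 100 nM near EC80; beta-lactamase reporter measured by ratiometric fluorescence of a cleavable substrate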
# S1P3 agonist: activates the human S1P3 receptor | S1P3 NFAT-BLA reporter cells, agonism, FRET ratio; relative to 1 µM S1P, basal subtracted | activation, % at 4.5 µM | hit rate 0.1% among 60,000;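 active = activation above the screen-wide mean plus 3 SD, cut at about 4.5% in these data, passing the limit was not always enough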
#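 Measure – % activation relative to 1 µM S1P (100%), per plate · System – stable CHO line with human S1P3, Gα16, NFAT-BLA reporter · Timing – cells plated overnight, compound 4 h 37 °C, substrate 2 h RT · Technique – fluorescent BLA substrate, ex 405 nm, em 460/535 nm ratio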
# 5HT1a ag: agonists of human 5-HT1a serotonin receptor. CHO 5-HT1a Ga15 NFAT-bla reporter, FRET ratio; 0% basal, 100% maximal reference agonist. P08908. AID 567. activation, % at 10 µM. hit rate 0.56% among 65,000;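 active = activation above the screen-wide mean activation plus 3 SD, cut at about 19% in these data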;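 note: 0% = DMSO wells and 100% = 5-CT at EC100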
# 5HT1E ag: activates the human 5-HT1E serotonin receptor; AID 574; hit rate 0.69% among 65,000; P28566; CHO 5-HT1E Ga15 NFAT-bla reporter, FRET; 0% DMSO wells, 100% control agonist wells; activation, % at 6 µM;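 active = activation above a set limit, the screen-wide mean activation plus 3 SD, cut at about 8.5% in these data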;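 note: 100% = positive control agonist at 1 µM giving full maximal response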
# 5HT1E antag: blocks the human 5-HT1E serotonin receptor; hit rate 0.99% among 65,000; inhibition, % at 6 µM; P28566; CHO 5-HT1E Ga15 NFAT-bla reporter, FRET, antagonist;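 active = inhibition above a set limit, the mean inhibition across every tested compound plus 3 SD, cut at about 29% in these data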;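 note: signal is the 460 over 535 nm emission ratio of beta-lactamase substrate; 0% = agonist plus DMSO wells and 100% = wells without agonist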
# An asterisk follows results filed as active; . = not tested or not shown. A selection: hits, their analogues and other compounds. The true share with any hit is near 2.9%.
SMILES,S1P1 ag-PAM,5-HT1A blocker,S1P3 agonist,5HT1a ag,5HT1E ag,5HT1E antag
Cc1oc(-c2ccccc2F)nc1CS(=O)CC(=O)N1CCC2(CC1)OCCO2 (stereo not drawn),17,10,-1,-1,-1,4
Nc1c(C(=O)NCCc2ccccc2)c2nc3ccccc3nc2n1CCN1CCOCC1,-116,-33,7.7*,16,3,-3
Cn1c(O)c(C=NCCOc2ccc(Cl)cc2)c(=O)n(C)c1=O,-38,-19,-1,0,1,30*
O=C(O)Cn1cc(C(=O)c2ccccc2)c2ccccc21,-6,-4,0,-2,0,-3
CN(C)c1cc(N)c2c(n1)CCC2 (tested in a mixture with another compound),0,10,0,1,0,8
CCCCCCn1c(=O)c(C(=O)Nc2c(C)n(C)n(-c3ccccc3)c2=O)c(O)c2ccccc21,-8,-20,0,84*,0,-4
CCCCCn1c(=O)c(C(=O)Nc2ccncc2)c(O)c2ccccc21,-4,-12,1,0,-1,2
COc1ccc(CCNC(=O)c2c(N)n(CCN3CCOCC3)c3nc4ccccc4nc23)cc1,-40,-34,2,11,5,-2
COc1ccc(C(=O)C(C)(C)NO)cc1,-8,-3,2,-1,8.8*,11
CN(C)CCOC(=O)c1cn(Cc2ccccc2)c2ccccc12,1,.,-3,2,59*,16
Cn1c(O)c(C=NCCN2CCN(C(=O)c3ccccc3)CC2)c(=O)n(C)c1=O,-2,-11,-1,-3,1,-4
NCCc1c[nH]c2ccc(F)cc12,-30,3,0,43*,82*,-6
Cc1ccc(CN2CCN(C)CC2)c(C)c1,-4,-16,-1,-3,9.8*,-1
CCN1CCN(Cc2ccc(C)cc2C)CC1,-27,-7,-2,-1,4,-3
CCCCOCCCn1c(N)c(C(=O)OC(C)COC)c2nc3ccccc3nc21 (stereo not drawn),-4,.,-2,5,10*,14
CC(NC(=O)Oc1ccccc1)C(c1cccs1)N1CCOCC1 (stereo not drawn),1,10,0,1,-1,8
COc1ccc2c(c1OC)C(=O)OC2c1c(O)n(C2CCCCC2)c(=O)[nH]c1=O (stereo not drawn),10,.,-1,-4,0,-17
CCCNc1oc(-c2cccc3ccccc23)nc1C#N,-26,-13,2,58*,6,8
CC(C)CCNC(=O)c1c(N)n(CC2CCCO2)c2nc3ccccc3nc12 (stereo not drawn),.,-18,.,35*,9.7*,-2
Cc1ccc(C)c(NC(=O)CSc2nnc([C@@H](N)Cc3c[nH]c4ccccc34)o2)c1,-11,-13,0,-2,0,7
CNCCc1c[nH]c2ccccc12,16,.,-2,28*,104*,-17
Cc1ccc(S(=O)(=O)N2CCCC(C(=O)N3CCC4(CC3)OCCO4)C2)cc1 (stereo not drawn),8,-3,0,-2,0,6
CCOc1cc(C2NCc3ccccc3-n3cccc32)ccc1O (stereo not drawn),67,20,0,0,0,-10
Cc1cc(OC(=O)c2ccco2)c2c3c(c(=O)oc2c1)CCC3,-8,-6,-1,-1,0,32*
C=Cn1c(P(=S)(N2CCOCC2)N2CCOCC2)cc2c1CCCC2,-24,11,-1,-5,0,6
SMILES,S1P1 ag-PAM,5-HT1A blocker,S1P3 agonist,5HT1a ag,5HT1E ag,5HT1E antag
O/N=C1/C(=C\c2ccccc2)N2CCC1CC2,-12,4,0,-3,0,9
Cn1ncnc2c(=O)n(C)c(=O)nc1-2,130*,85*,-2,7,4,101*
CCOC(=O)C1=C(C)OC(N)=C(C#N)C12C(=O)Nc1ccc(C)cc12 (stereo not drawn),-3,-5,-1,-2,-1,3
C=CCOC(=O)COc1cc(C)cc2oc(=O)c3c(c12)CCC3,-14,2,-1,-1,0,-3
CC(C)N1CC=C(c2c[nH]c3ccccc23)CC1,-5,14,-1,23*,46*,-1
C1=C(c2c[nH]c3ccccc23)CCNC1,8,16,0,5,92*,-13
CCOc1cccc(C2NCc3ccccc3-n3cccc32)c1O (stereo not drawn),9,1,0,0,15*,-4
c1ccc2c3c([nH]c2c1)CNCC3,-3,.,-3,0,0,-10
CCC(C)NC(=O)c1c(N)n(Cc2ccc3c(c2)OCO3)c2nc3ccccc3nc12 (stereo not drawn),-460,-172,31*,122*,30*,-39
CN(Cc1ccccc1)Cc1ccccc1OC(=O)N(C)C,-2,13,-1,0,0,-6
CCC(C)NC(=O)c1c(N)n(CC2CCCO2)c2nc3ccccc3nc12 (stereo not drawn),-83,-7,2,26*,8,0
